From ChEMBL document CHEMBL3102739, “Synthesis and antiproliferative activity of conformationally restricted 1,2,3-triazole analogues of combretastatins in the sea urchin embryo model and against human cancer cell lines” (Bioorg Med Chem, 2014) come the findings set out here.

Experiment [1] relates to Paracentrotus lividus. The experiment can be described thus: Antimitotic activity against sea urchin embryo model assessed as cleavage alteration of fertilized egg compound treated at 8 to 20 mins post-fertilization and 45 to 55 mins prior to first mitotic cycle completion measured 2.5 to 5.5 hrs post-fertilization. It counts as functional. An outline of the steps:
(§1)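 Fertilized eggs are exposed 8–20 min after fertilization to 2-fold decreasing concentrations. Stocks are 10 mM in DMSO, then diluted 10-fold in 95% EtOH; final DMSO is at most 0.05% and EtOH at most 1%. Embryos are kept as a monolayer, up to 2000 embryos/mL, in filtered seawater at room temperature. The value is the threshold concentration giving cleavage alteration, embryo death before hatching or full mitotic arrest. Duplicates were run.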

The test system of experiment [2] is Paracentrotus lividus. Briefly: Antimitotic activity against sea urchin embryo model assessed as cleavage arrest of fertilized egg compound treated at 8 to 20 mins post-fertilization and 45 to 55 mins prior to first mitotic cycle completion measured 2.5 to 5.5 hrs post-fertilization. The format is functional. The essentials:
as §1

The test system of experiment [3] is Paracentrotus lividus. The experiment can be described thus: Antimitotic activity against sea urchin embryo free-swimming blastula model assessed as embryo spinning compound treated at 8 to 10 hrs post-fertilization measured after 0.25 to 20 hrs. It counts as functional, Blastula stage.
Experiment [4] in a line: Cytotoxicity against human SH-SY5Y cells assessed as cell viability after 48 hrs. It counts as functional, cell-based.
The subject of experiment [5] is Jurkat. Briefly: Induction of apoptosis in human Jurkat cells assessed as active caspase 3 expression at 15 nM by FITC-conjugated flow cytometric analysis. It counts as functional, cell-based. The note with it: TDE = time-dependent effect. An outline of the steps: (§2)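 Jurkat or Jurkat/A4 cells treated, then permeabilized per the manufacturer's protocol and stained with FITC-conjugated monoclonal antibody to active caspase-3. Percentage of positive cells (M1 gate) measured by flow cytometry. Untreated cells served as controls.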
For orientation: Flow cytometry measures light scatter and fluorescence of single cells or particles in a stream.

The subject of experiment [6] is Jurkat. Briefly: Cytotoxicity against human Jurkat cells assessed as cell viability after 48 hrs by trypan blue exclusion assay. It counts as functional, cell-based. An outline of the steps:
(§3)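 Compound added to exponentially growing Jurkat or Jurkat/A4 cells in RPMI-1640 with 10% FCS at 37 °C. Viable cells counted directly by trypan blue exclusion after 48 h. EC50 taken by linear interpolation of survival data. Mean±SD from three independent experiments.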

For experiment [7], the system named is Jurkat. The experiment can be described thus: Induction of apoptosis in human Jurkat cells assessed as micronuclei formation after 48 hrs by May-Grunwald-Giemsa staining-based microscopic analysis. It counts as functional, cell-based. An outline of the steps:
(§4)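 Jurkat or Jurkat/A4 cells treated 48 h, with untreated cells as control. Cells cytospun, stained by May–Grünwald–Giemsa and examined by light microscopy with a 100× objective for micronuclei, membrane-enclosed fragments with unequally segregated chromosomes, and condensed nuclei.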

For experiment [8], the system named is Jurkat. Briefly: Induction of apoptosis in human Jurkat cells assessed as caspase 9 activation at 15 nM after 48 hrs by Western blotting analysis. The format is functional, cell-based. An outline of the steps:
(§5)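 Treatment 24 or 48 h (Jurkat 15 nM, Jurkat/A4 150 nM for CA4P). Cells washed in ice-cold PBS and lysed 30 min at 4 °C in 20 mM Tris-HCl pH 7.4, 1% Triton X-100, 150 mM NaCl with protease inhibitors. Equal protein run on 12% SDS-PAGE and blotted to PVDF. Probed with monoclonal antibodies to caspase-9, caspase-2, Bcl-2 or XIAP for 2 h at room temperature, then HRP anti-mouse and ECL. β-actin used as loading control.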
(In general: A western blot detects proteins with antibodies after separation by electrophoresis.)

Experiment [9] concerns Jurkat. Briefly: Cell cycle arrest in human Jurkat cells assessed as increase in accumulation at G2/M phase at 15 nM after 24 hrs by propidium iodide staining-based flow cytometric analysis. It counts as functional.
A short description of experiment [10]: Cytotoxicity against human Jurkat/A4 cells assessed as cell death at 1 uM after 48 hrs by trypan blue exclusion assay relative to control. The format is functional. An outline of the steps:
as §3

The subject of experiment [11] is Jurkat. The experiment can be described thus: Cell cycle arrest in human Jurkat cells assessed as decrease in accumulation at G0/G1 phase at 15 nM after 24 hrs by propidium iodide staining-based flow cytometric analysis. It counts as functional.
Experiment [12] deals with Jurkat/A4. The experiment can be described thus: Induction of apoptosis in human Jurkat/A4 cells assessed as micronuclei formation after 48 hrs by May-Grunwald-Giemsa staining-based microscopic analysis. The format is functional, cell-based. The essentials: as §4
Experiment [13] deals with Jurkat. The experiment can be described thus: Induction of apoptosis in human Jurkat cells assessed as caspase 2 activation at 15 nM after 24 to 48 hrs by Western blotting analysis. It counts as functional, cell-based. The essentials: as §5
The nature of experiment [14]: Induction of apoptosis in human Jurkat/A4 cells assessed as active caspase 3 expression at 150 nM after 48 hrs by FITC-conjugated flow cytometric analysis (reference value: 1.1%). The format is functional. The essentials:
as §2

Experiment [15] in a line: Cell cycle arrest in human Jurkat/A4 cells assessed as increase in accumulation at G2/M phase at 150 nM after 24 hrs by propidium iodide staining-based flow cytometric analysis. It counts as functional.
The test system of experiment [16] is Jurkat. Briefly: Induction of apoptosis in human Jurkat cells assessed as reduction of XIAP expression at 15 nM after 24 hrs Western blotting analysis. It counts as functional, cell-based. An outline of the steps:
as §5

Experiment [17] has as its system Jurkat. Briefly: Induction of apoptosis in human Jurkat cells assessed as active caspase 3 expression at 15 nM after 24 hrs by FITC-conjugated flow cytometric analysis (reference value: 3.3%). The format is functional. The essentials: as §2
A short description of experiment [18]: Induction of apoptosis in human Jurkat/A4 cells assessed as active caspase 3 expression at 150 nM after 24 hrs by FITC-conjugated flow cytometric analysis (reference value: 1.1%). It counts as functional. The essentials:
as §2

The subject of experiment [19] is Jurkat. Briefly: Induction of apoptosis in human Jurkat cells assessed as active caspase 3 expression at 15 nM after 48 hrs by FITC-conjugated flow cytometric analysis (reference value: 3.3%). The format is functional. An outline of the steps: as §2
The test system of experiment [20] is Jurkat. Briefly: Induction of apoptosis in human Jurkat cells assessed as small cell fragments with unequally segregated chromosomes enclosed by cell membrane after 48 hrs by May-Grunwald-Giemsa staining-based microscopic analysis. It counts as functional. An outline of the steps:
as §4

A short description of experiment [21]: Cell cycle arrest in human Jurkat/A4 cells assessed as accumulation at sub-G1 phase at 150 nM after 48 hrs by propidium iodide staining-based flow cytometric analysis (reference value: 17.1%). The format is functional.
Experiment [22] has as its system Jurkat/A4. Briefly: Induction of apoptosis in human Jurkat/A4 cells assessed as small cell fragments with unequally segregated chromosomes enclosed by cell membrane after 48 hrs by May-Grunwald-Giemsa staining-based microscopic analysis. The format is functional. An outline of the steps: as §4
Experiment [23] deals with Jurkat. The experiment can be described thus: Cell cycle arrest in human Jurkat cells assessed as accumulation at sub-G1 phase at 15 nM after 48 hrs by propidium iodide staining-based flow cytometric analysis (reference value: 12.2%). It counts as functional.
Experiment [24] concerns Jurkat/A4. The experiment can be described thus: Induction of apoptosis in human Jurkat/A4 cells assessed as caspase 2 activation at 150 nM after 24 to 48 hrs by Western blotting analysis. The format is functional, cell-based. The essentials:
as §5

For experiment [25], the system named is Jurkat/A4. Briefly: Induction of apoptosis in human Jurkat/A4 cells assessed as caspase 9 activation at 150 nM after 24 to 48 hrs by Western blotting analysis. It counts as functional, cell-based. The essentials: as §5
Experiment [26] relates to Jurkat. Briefly: Induction of apoptosis in human Jurkat cells assessed as Bcl-2 expression at 15 nM after 24 to 48 hrs Western blotting analysis. It counts as functional, cell-based. An outline of the steps: as §5
The nature of experiment [27]: Cell cycle arrest in human Jurkat/A4 cells assessed as decrease in accumulation at G0/G1 phase at 150 nM after 24 hrs by propidium iodide staining-based flow cytometric analysis. The format is functional.
Experiment [28] relates to Jurkat/A4. Briefly: Induction of apoptosis in human Jurkat/A4 cells assessed as reduction of XIAP expression at 150 nM after 24 hrs Western blotting analysis. It counts as functional, cell-based. An outline of the steps:
as §5

In experiment [29] the test system is Jurkat/A4. Briefly: Induction of apoptosis in human Jurkat/A4 cells assessed as Bcl-2 expression at 150 nM after 24 to 48 hrs Western blotting analysis. The format is functional, cell-based. The essentials:
as §5

Calls of active or inactive are those of the source.

Regarding `COc1ccc(-n2nncc2-c2cc(OC)c(OC)c(OC)c2)cc1`, the EC in [1] is 1 µM; in experiment [2] it was 4 µM; in [3], >4 µM. The IC50 in experiment [4] is > 1000 nM.

For `COc1ccc(/C=C\c2cc(OC)c(OC)c(OC)c2)cc1OP(=O)([O-])[O-].[Na+].[Na+]` [FOSBRETABULIN DISODIUM], the Activity entry was “tde” in experiment [5]; <20% in [10]; 1.6% in experiment [14]; 15% in experiment [17]; 2.2% in [18]; 31.6% in [19]. The Activity in experiment [21] is 24.3%; in [23] it was 39.5%. For the same compound, in experiment [6], the half-maximal effective concentration (EC50) amounted to 15 nM. In addition, the outcome in [7], in experiment [8], in experiment [9], in [11], in experiment [12] and in [13] was Active. The outcome in experiment [15], in experiment [16], in [20], in [22] and in experiment [27] was Active. Also, the outcome in experiment [24], in experiment [25], in [26], in experiment [28] and in experiment [29] was inactive.

As usually defined, the IC50 is the concentration that inhibits the measured activity by half. Broadly, the EC50 is the concentration at which the effect is half-maximal.
